Legend:
[1] = test system: Norovirus; experiment: Antiviral activity against human Norovirus; type: functional
[2] = Cytotoxicity against mouse RAW264.7 cells assessed as reduction in cell viability incubated for 3 days by MTS assay; type: cell-based; details: time 3 day
Method in brief: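 Uninfected RAW 264.7 cells were exposed for 3 days to the same compound concentrations used in the MNV assay, then MTS read-out. Viability was expressed as % of untreated cells, and CC₅₀ is the concentration that reduced viable cells by 50%.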

[3] = Antiviral activity against murine Norovirus infected in mouse RAW264.7 cells assessed as reduction in virus-induced cytopathic effect incubated for 72 hrs by MTS assay; type: functional, cell-based; details: RAW264.7, 72 h
Method in brief: (§1)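 RAW 264.7 cells (1 × 10⁴/well) infected with MNV-1.CW1 at MOI 0.001 alongside a compound dilution series (0.023–50 or 100 µg/mL; 8 concentrations). Incubated 3 days until CPE was complete in untreated infected wells. MTS/PMS added, OD read at 498 nm after 2 h. %CPE reduction taken against uninfected and infected untreated controls; EC₅₀ is 50% protection from CPE.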

[4] = Selectivity index, ratio of CC50 for mouse RAW264.7 cells to EC50 for antiviral activity against murine Norovirus infected in mouse RAW264.7 cells; type: toxicity, cell-based; details: read-out: Ratio CC50/EC50
Method in brief: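 Ratio of CC₅₀ (MTS, uninfected RAW 264.7, 3 days) to EC₅₀ (MNV CPE-reduction MTS assay in RAW 264.7, 3 days), calculated as CC₅₀/EC₅₀.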

[5] = test system: Norovirus; experiment: Antiviral activity against human Norovirus GI.1 infected in human HGT-1 cells assessed as reduction in virus replication incubated for 72 hrs by qRT-PCR analysis; type: functional, cell-based; details: GI.1, HGT-1, 72 h
Method in brief: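 HGT-1 cells stably carrying the GI.1 HuNoV replicon were seeded at 5,000/well in complete DMEM without G418. Serial compound dilutions were added after 24 h, followed by 72 h incubation and a PBS wash. Intracellular replicon RNA was quantified by qRT-PCR, normalised to β-actin by the Pfaffl method with per-run efficiencies. EC₅₀ is 50% reduction of relative replicon RNA.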

[6] = Antiviral activity against murine Norovirus infected in mouse RAW264.7 cells assessed as reduction in virus-induced cytopathic effect incubated for 3 days by MTS assay; type: functional, cell-based; details: RAW264.7, 72 h; method in brief: as §1
[7] = test system: Norovirus; experiment: Antiviral activity against human Norovirus infected in BJAB cells assessed as reduction in viral replication incubated for 3 days by qRT-PCR analysi; type: functional, cell-based; details: 72 h
[8] = Inhibition of human Norovirus RNA-dependent RNA polymerase assessed as decrease in GTP incorporation incubated for 10 mins by scintillation counting method
[9] = Inhibition of mouse Norovirus RNA-dependent RNA polymerase assessed as decrease in GTP incorporation incubated for 10 mins by scintillation counting method
[10] = Inhibition of recombinant Norovirus GII.4 C-terminal His6-tagged RNA-dependent RNA polymerase in Escherichia coli assessed as decrease in GTP incorporation incubated for 10 mins by scintillation counting method
[11] = Antiviral activity against murine Norovirus GV.1 infected in mouse RAW264.7 cells assessed as reduction in plaque formation incubated for 48 hrs by qRT-PCR analysis; type: functional, cell-based; details: GV.1, RAW264.7, 48 h

For `C[C@@]1(F)[C@H](O)[C@@H](CO)O[C@H]1n1ccc(N)nc1=O`, the EC50 [1] was 3.2 µM.

Compound `Nc1ncnn2c([C@@H]3O[C@H](CO)[C@@H](O)[C@H]3O)cc(Br)c12` has a CC50 at 72 h [2] of 0.45 µM, an EC50 [3] of 0.024 µM and a selectivity ratio [4] of 19. For the same compound, the EC50 [5] was over 10 µM.

In the case of `C[C@@]1(O)[C@H](O)[C@@H](CO)O[C@H]1n1ccc(N)nc1=O`, the EC50 [1] is reported as 8.2 µM, the EC50 [6] is reported as 2 µM and the EC50 [7] is reported as 0.3 µM.

With `C[C@H](NP(=O)(N[C@@H](C)C(=O)OCc1ccccc1)OC[C@H]1O[C@@H](c2cc(Cl)c3c(N)ncnn23)[C@H](O)[C@@H]1O)C(=O)OCc1ccccc1` the CC50 at 72 h [2] was over 10 µM and the EC50 [3] was over 10 µM.

`O=C(Nc1cccc(C(=O)Nc2ccc(S(=O)(=O)O)c3cc(S(=O)(=O)O)cc(S(=O)(=O)O)c23)c1)Nc1cccc(C(=O)Nc2ccc(S(=O)(=O)O)c3cc(S(=O)(=O)O)cc(S(=O)(=O)O)c23)c1` gave an IC50 [8] of 0.071 µM and an IC50 [9] of 0.2 µM.

Compound `Nc1ncnn2c([C@@H]3O[C@H](CO)[C@@H](O)[C@H]3O)cc(Cl)c12` has a CC50 at 72 h [2] of over 0.01 µM, an EC50 [3] of 0.007 µM and a selectivity ratio [4] of over 1. For the same compound, the EC50 [5] was over 10 µM.

Work on `Nc1ncnn2c([C@@H]3O[C@H](CO)[C@@H](O)[C@H]3O)ccc12` yielded a CC50 at 72 h [2] of 0.14 µM, an EC50 [3] of 0.007 µM and a selectivity ratio [4] of 20. It also gave an EC50 [5] of 0.015 µM.

With `O=C(O)c1[nH]nnc1-c1ccccc1` the IC50 [10] was 9.2 µM and the EC50 [11] was 34.5 µM.

For `Cc1nc(-c2ccccc2)sc1C(=O)Nc1sc2c(c1C#N)CCC2`, the IC50 [10] was 5 µM and the EC50 [11] was 4.8 µM.

For `Cc1ccc(C(=O)Nc2ccc(S(=O)(=O)O)c3cc(S(=O)(=O)O)cc(S(=O)(=O)O)c23)cc1NC(=O)c1cccc(NC(=O)Nc2cccc(C(=O)Nc3cc(C(=O)Nc4ccc(S(=O)(=O)O)c5cc(S(=O)(=O)O)cc(S(=O)(=O)O)c45)ccc3C)c2)c1` [SURAMIN], the IC50 [8] was 0.025 µM and the IC50 [9] was 0.07 µM.

Work on `Nc1ncnc2c1c(Cl)cn2[C@@H]1O[C@H](CO)[C@@H](O)[C@H]1O` yielded a CC50 at 72 h [2] of 2.53 µM and an EC50 [3] of over 2 µM.

`C[C@@]1(O)[C@H](O)[C@@H](CO)O[C@H]1c1ccc2c(N)ncnn12` gave a CC50 at 72 h [2] of 23.7 µM, an EC50 [3] of 11.1 µM and a selectivity ratio [4] of 2.

In the case of `Nc1ncnn2c([C@H]3O[C@@H](CO)[C@H](O)[C@@H]3O)cc(Cl)c12`, the CC50 at 72 h [2] is reported as over 100 µM and the EC50 [3] is reported as over 100 µM.

Work on `C[C@@]1(O)[C@H](O)[C@@H](CO)O[C@H]1c1cc(Cl)c2c(N)ncnn12` yielded a CC50 at 72 h [2] of 4.78 µM and an EC50 [3] of over 4 µM.

`Nc1ncnn2c([C@@H]3O[C@H](CO)[C@@H](O)[C@H]3O)cc(I)c12` gave a CC50 at 72 h [2] of 0.78 µM, an EC50 [3] of 0.035 µM and a selectivity ratio [4] of 22. The EC50 [5] was over 10 µM.

Compound `NC(=O)c1ncn([C@@H]2O[C@H](CO)[C@@H](O)[C@H]2O)n1` [RIBAVIRIN] has an EC50 [1] of 43 µM.

With `Nc1ncnn2c([C@H]3O[C@@H](CO)[C@H](O)[C@@H]3O)ccc12` the CC50 at 72 h [2] was over 100 µM and the EC50 [3] was over 100 µM.

Source: ChEMBL document CHEMBL4680252, “Anti-norovirus activity of C7-modified 4-amino-pyrrolo[2,1-f][1,2,4]triazine C-nucleosides” (Eur J Med Chem, 2020)
